Compounds with a hit are over-represented: about 6.8% of the library has one in this group of screens.
HEK293 NFkB inh – inhibitors of the PMA/ionomycin-induced NF-kB reporter in HEK293 cells | inhibition, % at 3 µM | actives 0.21% (n = 62,000) | HEK-293 NF-kB luciferase reporter, luminescence | AID 465;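 active means inhibition above the mean of all tested compounds plus 3 SD, cut at about 40% in these data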;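 further: 0% = stimulated DMSO wells and 100% = 10 µM reference inhibitor 5653914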
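Signal: luciferase luminescence; Material: HEK-293 cells with stable firefly luciferase reporter driven by four HIV NF-kB elements; Probe or stimulus: PMA with ionomycin; Replication: tested once; Times: 1 h compound pretreatment, then 16 h stimulation at 37 °C, 5% CO2; Benchmarks: DMSO and 10 µM reference inhibitor; Evaluation: per-plate % inhibition versus controls.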
Her2 expr inh – lowers expression of human Her2 kinase | SKBR-3 HER2 protein level, AlphaScreen, 18-24 h; hits give low values | actives 0.69% (n = 65,000) | HER2 level % of control, % at 10 µM | P04626 | AID 645;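 active means HER2 level under 5% of the carrier-only control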;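 further: 100% = DMSO carrier and 0% = 500 nM PU-H71 HSP90 inhibitor; lower value means stronger loss of Her2 protein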
M1 ag – M1 muscarinic receptor agonism | CHO-M1 cells, Fluo-4 calcium fluorescence, agonist mode; hits give high values | B-score at 10 µM | actives 3% (n = 64,000) | AID 626;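 active means fluorescence rise, raw or as B-score row- and column-corrected plate score, outside the 99.7% band of its plate's samples, either direction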
M1 antagonist – antagonists of rat M1 muscarinic receptor; P08482; CHO-M1 cells, Fluo-4 calcium, ACh EC80 antagonist mode; hits give low values; B-score at 10 µM; actives 3.4% (n = 64,000);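 active means calcium fluorescence response, raw or row-and-column corrected B-score, differing from the plate sample mean either way at a set confidence level, mostly lower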
DUSP1 inh – inhibitors of human MKP-1 phosphatase. P28562. recombinant MKP-1, OMFP hydrolysis fluorescence. inhibition, %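 (compounds tested at a single concentration somewhere between 10 and 100 µM)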. actives 0.15% (n = 65,000);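 active means inhibition above about 50%, limit read from the data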;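 further: 0% = DMSO max control wells and 100% = wells with enzyme stopped by NaOH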
Cdc25B block – inhibitors of human Cdc25B phosphatase | P30305 | actives 0.1% (n = 65,000) | inhibition, %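 (compounds tested at 10 µM final in the well)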 | recombinant Cdc25B, OMFP fluorescence Ex485/Em525 | AID 368; in the data active means inhibition above about 50%
Target sequence (P30305 whole entry, looked up): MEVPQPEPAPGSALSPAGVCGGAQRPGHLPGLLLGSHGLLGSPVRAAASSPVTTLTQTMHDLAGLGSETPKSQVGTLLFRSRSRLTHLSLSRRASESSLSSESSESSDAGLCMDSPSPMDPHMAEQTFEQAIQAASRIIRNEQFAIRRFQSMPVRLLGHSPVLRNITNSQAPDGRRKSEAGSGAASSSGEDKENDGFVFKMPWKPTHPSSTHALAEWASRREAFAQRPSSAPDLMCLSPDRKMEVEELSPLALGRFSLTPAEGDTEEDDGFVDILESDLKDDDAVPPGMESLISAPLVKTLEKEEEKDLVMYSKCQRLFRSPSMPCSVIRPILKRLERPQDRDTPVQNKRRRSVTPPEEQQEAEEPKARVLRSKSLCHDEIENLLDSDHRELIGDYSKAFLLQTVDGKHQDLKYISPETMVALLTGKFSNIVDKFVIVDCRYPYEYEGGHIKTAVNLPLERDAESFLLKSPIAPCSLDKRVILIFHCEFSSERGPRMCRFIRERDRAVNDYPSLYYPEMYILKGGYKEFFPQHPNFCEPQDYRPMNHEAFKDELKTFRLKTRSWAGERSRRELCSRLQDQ
M1 antag conf – confirmation of rat M1 muscarinic receptor antagonists | actives 43% (n = 1,700) | AID 677 | shares compounds with M1 antagonist | CHO-M1 cells, Fluo-4 calcium, ACh EC80 antagonism; hits give low values | calcium response (max-min fluorescence) at 10 µM;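 active means calcium response below the same-plate mean of wells given acetylcholine alone at its 80%-effect dose, minus 3 SD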;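 further: raw fluorescence intensity difference in arbitrary instrument units and not normalized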
mGluR4 antag – mGluR4 (human) activity, M1 antagonist secondary assay. fluorescence response (max-min) at 10 µM. CHO-mGluR4 calcium flux, Fluo-4 fluorescence, glutamate EC80; hits give low values. shares compounds with M1 antagonist. actives 0.9% (n = 1,700). AID 678;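 active means fluorescence response below the plate's average for near-maximal glutamate wells, less 3 SD of those wells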;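 further: raw unnormalized fluorescence span taken in the window right after glutamate addition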
Numbers without * were called inactive.

O=C(Cn1nc(-c2ccc(Cl)cc2)ccc1=O)NCC1CCCO1 (configuration not stated) was read as HEK293 NFkB inh -2.9, Her2 expr inh 94.1, M1 ag 0.577, M1 antagonist -0.801*, DUSP1 inh 0.4, Cdc25B block -0.4, M1 antag conf 575 and mGluR4 antag 261.
`Cc1cc(C)c2nc(N3CCC(C(=O)N4CCCC4)CC3)sc2c1` gave HEK293 NFkB inh -0.7, Her2 expr inh 138.3, M1 ag -0.104, M1 antagonist -8*, DUSP1 inh 31.1, Cdc25B block -11.5, M1 antag conf 233* and mGluR4 antag 180.
`CCOc1ccc2nc(N3CCC(C(=O)N4CCN(C5CCCCC5)CC4)CC3)sc2c1` gave HEK293 NFkB inh 0.5, Her2 expr inh 44.0, M1 ag -2.18, M1 antagonist -2.91*, DUSP1 inh 7.5, Cdc25B block -11.7, M1 antag conf 378* and mGluR4 antag 243.
`CCCN(CCC)CCCNC(=O)c1ccc2c(c1)N(CC)C(=O)c1ccccc1S2=O` (configuration not stated) gave HEK293 NFkB inh 12.9, Her2 expr inh 114.2, M1 ag -0.402, M1 antagonist -4.18*, DUSP1 inh 24.6, Cdc25B block -10.8, M1 antag conf 328* and mGluR4 antag 202.
CCCS(=O)(=O)N1CCCC(C(=O)N2CCC(Cc3ccccc3)CC2)C1 (configuration not stated) was read as HEK293 NFkB inh 8.5, Her2 expr inh 123.1, M1 ag -0.389, M1 antagonist -5.2*, DUSP1 inh -2.6, Cdc25B block 8.5, M1 antag conf 577 and mGluR4 antag 260.
`CC(C)OC(=O)c1c(F)c(F)c(N2CCOCC2)c(F)c1F` gave HEK293 NFkB inh 19.6, Her2 expr inh 101.3, M1 ag -0.526, M1 antagonist 0.012, DUSP1 inh 1.0 and Cdc25B block -18.3.
`Cc1csc2nc(CCNS(=O)(=O)c3ccc4c(c3)OCCO4)cn12` gave HEK293 NFkB inh 11.5, Her2 expr inh 98.6, M1 ag -1.15, M1 antagonist -2.58*, DUSP1 inh -3.5, Cdc25B block -9.4, M1 antag conf 649 and mGluR4 antag 224.
`CN(C)S(=O)(=O)N1CCc2ccccc21` gave HEK293 NFkB inh 11.8, Her2 expr inh 105.3, M1 ag -0.0918, M1 antagonist 0.202, DUSP1 inh 0.3 and Cdc25B block -11.3.
`CCN(CCCNC(=O)c1c(C)cc(=O)oc1C)c1cccc(C)c1` gave HEK293 NFkB inh 25.2, Her2 expr inh 113.3, M1 ag -0.205, M1 antagonist -2.95*, DUSP1 inh 33.4, Cdc25B block -2.0, M1 antag conf 522* and mGluR4 antag 266.
`COc1cccc2cc(C(=O)C3=C(O)C(=O)N(CCCN4CCOCC4)C3c3ccncc3)oc12` (configuration not stated) gave HEK293 NFkB inh 15.9, Her2 expr inh 75.7, M1 ag 2, M1 antagonist 0.175, DUSP1 inh -9.2 and Cdc25B block 3.6.
`CCn1c(=N)n(CC(=O)C23CC4CC(CC(C4)C2)C3)c2ccccc21` gave HEK293 NFkB inh 0.4, Her2 expr inh 86.3, M1 ag -1.77, M1 antagonist -12.1*, DUSP1 inh -17.8, Cdc25B block 4.6, M1 antag conf 198* and mGluR4 antag 259.
Screening Cc1ccc(C(C(=O)NC2CCCC2)N2CCCCC2)cc1 (configuration not stated) returned HEK293 NFkB inh 25.8, Her2 expr inh 121.3, M1 ag 0.853, M1 antagonist -3.45*, DUSP1 inh -7.6, Cdc25B block -12.3, M1 antag conf 468* and mGluR4 antag 229.
`O=C1C2C3CCCC3=C3CCCC3C2C(=O)N1c1ccccc1` (configuration not stated) gave HEK293 NFkB inh 12.5, Her2 expr inh 109.1, M1 ag -0.149, M1 antagonist -3.18*, DUSP1 inh -5.9, Cdc25B block -8.7, M1 antag conf 321* and mGluR4 antag 195.
Screening O=c1c2ccccc2n(Cc2ccc(F)cc2)c(=O)n1C1CCCC1 returned HEK293 NFkB inh 16.4, Her2 expr inh 94.9, M1 ag -0.000253, M1 antagonist -14.3*, DUSP1 inh 28.2, Cdc25B block -0.6, M1 antag conf 576 and mGluR4 antag 252.
Screening COc1cccc(NC(=O)[C@@H]2CCCN2C(=O)C2CCN(S(=O)(=O)c3ccc(C)cc3)CC2)c1 returned HEK293 NFkB inh 14.9, Her2 expr inh 47.1, M1 ag -0.165, M1 antagonist 0.0215, DUSP1 inh -8.1 and Cdc25B block 1.7.
Screening CCOC(=O)c1ccc2c(c1)nc(C1CCN(S(=O)(=O)c3cccs3)CC1)n2CC returned HEK293 NFkB inh 5.2, Her2 expr inh 72.9, M1 ag 1.83, M1 antagonist -2.91*, DUSP1 inh 22.7, Cdc25B block 2.5, M1 antag conf 474* and mGluR4 antag 210.
`Cn1cccc1C(C(=O)NC1CCCCC1)N(C(=O)Cc1cccs1)c1ccc2c(c1)OCCO2` (configuration not stated) gave HEK293 NFkB inh -1.0, Her2 expr inh 79.7, DUSP1 inh 8.6 and Cdc25B block -3.1.
For CN(C)C(CNC(=O)CN1C(=O)NC2(CCc3ccccc32)C1=O)c1ccco1 (configuration not stated) the results were HEK293 NFkB inh 9.1, Her2 expr inh 127.5, M1 ag -0.472, M1 antagonist -1.29, DUSP1 inh 20.4 and Cdc25B block -5.5.
`CCOC(=O)N1CCN(C(=O)CSc2nc3c(cnn3-c3ccc(Cl)cc3)c(=O)[nH]2)CC1` gave HEK293 NFkB inh 14.6, Her2 expr inh 102.9, M1 ag 1.49, M1 antagonist -1.45, DUSP1 inh 36.6 and Cdc25B block -4.8.
`COc1ccc(-c2oc3ncnc(NCCN4CCOCC4)c3c2-c2ccc(OC)cc2)cc1` gave HEK293 NFkB inh 23.0, Her2 expr inh 52.4, M1 ag 0.748, M1 antagonist 0.0188, DUSP1 inh 7.7 and Cdc25B block -4.1.
For O=C(Nc1nccs1)c1cccc(S(=O)(=O)N2CCOCC2)c1 the results were HEK293 NFkB inh 11.5, M1 ag 0, M1 antagonist 0.442, DUSP1 inh 3.1 and Cdc25B block 0.7.
For COc1ccccc1C(=O)Nc1c(C)n(C)n(-c2ccccc2)c1=O the results were HEK293 NFkB inh 10.3, Her2 expr inh 79.0, M1 ag 0.289, M1 antagonist -0.0332, DUSP1 inh 6.9 and Cdc25B block 6.4.

Screening results as filed in PubChem BioAssay.
